Assays:
Streptococcus pneumoniae [1] = assay: Antibacterial activity against Streptococcus pneumoniae M46B overexpressing patA, patB and inactivated patB with single mutation by standardized agar doubling dilution method in presence of 20 ug/ml reserpine efflux pump inhibitor; format: functional
In short: (§1)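 MICs were determined by BSAC agar doubling dilution in the presence of reserpine at 20 μg/ml. Strains were grown in BHI broth for 24 h at 37°C in 5% CO2, with R6 as control. Synergy was defined as an MIC drop of ≥2 dilutions with the inhibitor.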

Streptococcus pneumoniae [2] = assay: Antibacterial activity against dye-resistant Streptococcus pneumoniae M55 DR overexpressing patA, patB by standardized agar doubling dilution method; format: functional
In short: (§2)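 MICs were determined by agar doubling dilution following BSAC guidelines, with no efflux inhibitor. Strains were grown in brain heart infusion broth for 24 h at 37°C in 5% CO2. Species identity was confirmed by Gram stain, optochin sensitivity and capsule test. Control strain R6 was tested alongside.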

Streptococcus pneumoniae [3] = assay: Antibacterial activity against Streptococcus pneumoniae M319 overexpressing patA, patB and inactivated patB with single mutation by standardized agar doubling dilution method in presence of 20 ug/ml reserpine efflux pump inhibitor; format: functional; in short: as §1
Streptococcus pneumoniae [4] = assay: Antibacterial activity against fluoroquinolone-resistant Streptococcus pneumoniae by standardized agar doubling dilution method in presence of 20 ug/ml reserpine efflux pump inhibitor; format: functional
In short: (§3)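 MIC by agar doubling dilution following BSAC guidelines. Strains grown in brain heart infusion broth 24 h at 37°C in 5% CO2. Where an efflux pump inhibitor applies, MIC redetermined with reserpine at 20 μg/ml or sodium orthovanadate at 50 μM. Synergy taken as a fall in MIC of ≥2 dilutions with inhibitor present. Dye resistance defined relative to R6 (both dyes ≥2 dilutions higher).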

Streptococcus pneumoniae [5] = assay: Antibacterial activity against Streptococcus pneumoniae M50A overexpressing patA, patB and inactivated patA with single mutation by standardized agar doubling dilution method; format: functional; in short: as §2
Streptococcus pneumoniae [6] = assay: Antibacterial activity against fluoroquinolone, dye-resistant Streptococcus pneumoniae M87 overexpressing patA, patB by standardized agar doubling dilution method; format: functional; in short: as §3
Streptococcus pneumoniae [7] = assay: Antibacterial activity against fluoroquinolone, dye-resistant Streptococcus pneumoniae M42 overexpressing patA, patB by standardized agar doubling dilution method in presence of 20 ug/ml reserpine efflux pump inhibitor; format: functional; in short: as §3
Streptococcus pneumoniae [8] = assay: Antibacterial activity against Streptococcus pneumoniae M305 overexpressing patA, patB and inactivated patB with single mutation by standardized agar doubling dilution method in presence of 20 ug/ml reserpine efflux pump inhibitor; format: functional
In short: (§4)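 MICs determined by BSAC standardized agar doubling dilution. Strains were grown in brain heart infusion broth for 24 h at 37°C in 5% CO2. Inhibitor arms had reserpine at 20 μg/ml or sodium orthovanadate at 50 μM in the agar. Mutants were made by transforming magellan2 insertion amplimers into clinical isolates and selecting on spectinomycin 100 mg/liter, with a no-DNA spontaneous-mutation control.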

Streptococcus pneumoniae [9] = assay: Antibacterial activity against Streptococcus pneumoniae M307 overexpressing patA, patB and inactivated patB with single mutation by standardized agar doubling dilution method in presence of 20 ug/ml reserpine efflux pump inhibitor; format: functional; in short: as §4
Streptococcus pneumoniae [10] = assay: Antibacterial activity against fluoroquinolone-resistant Streptococcus pneumoniae M98 FQ-R overexpressing patA, patB by standardized agar doubling dilution method in presence of 50 uM sodium orthovanadate efflux pump inhibitor; format: functional
In short: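 Clinical S. pneumoniae isolates grown in BHI broth 24 h at 37°C in 5% CO2. MICs by agar doubling dilution per BSAC guidelines, alone or with efflux inhibitor reserpine (20 μg/ml) or sodium orthovanadate (50 μM). Synergy defined as ≥2-dilution MIC reduction in presence of inhibitor.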

Streptococcus pneumoniae [11] = assay: Antibacterial activity against Streptococcus pneumoniae M50A overexpressing patA, patB and inactivated patA with single mutation by standardized agar doubling dilution method in presence of 50 uM sodium orthovanadate efflux pump inhibitor; format: functional
In short: (§5)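 MICs were determined by BSAC agar doubling dilution in the presence of sodium orthovanadate at 50 μM. Cultures were grown in BHI broth for 24 h at 37°C in 5% CO2, with R6 as control. Synergy was defined as an MIC reduction of ≥2 dilutions with the inhibitor present.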

Streptococcus pneumoniae [12] = assay: Antibacterial activity against Streptococcus pneumoniae M309 overexpressing patA, patB and inactivated patB with single mutation by standardized agar doubling dilution method in presence of 50 uM sodium orthovanadate efflux pump inhibitor; format: functional; in short: as §4
Streptococcus pneumoniae [13] = assay: Antibacterial activity against Streptococcus pneumoniae M302 overexpressing patA, patB and inactivated patA with single mutation by standardized agar doubling dilution method in presence of 50 uM sodium orthovanadate efflux pump inhibitor; format: functional; in short: as §4
Streptococcus pneumoniae [14] = assay: Antibacterial activity against fluoroquinolone-resistant Streptococcus pneumoniae M97 FQ-R overexpressing patA, patB by standardized agar doubling dilution method; format: functional
In short: (§6)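 MIC by agar doubling dilution per BSAC guidelines; strains pregrown in brain heart infusion broth 24 h, 37°C, 5% CO2. MICs measured alone and with efflux pump inhibitors reserpine (20 μg/ml) or sodium orthovanadate (50 μM); synergy defined as ≥2-dilution MIC reduction in presence of inhibitor.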

Streptococcus pneumoniae [15] = assay: Antibacterial activity against Streptococcus pneumoniae M301 overexpressing patA, patB and inactivated patA with single mutation by standardized agar doubling dilution method in presence of 50 uM sodium orthovanadate efflux pump inhibitor; format: functional; in short: as §4
Streptococcus pneumoniae [16] = assay: Antibacterial activity against Streptococcus pneumoniae M304 overexpressing patA, patB and inactivated patA with single mutation by standardized agar doubling dilution method; format: functional; in short: as §4
Streptococcus pneumoniae [17] = assay: Antibacterial activity against Streptococcus pneumoniae M306 overexpressing patA, patB and inactivated patB with single mutation by standardized agar doubling dilution method in presence of 50 uM sodium orthovanadate efflux pump inhibitor; format: functional; in short: as §4
Streptococcus pneumoniae [18] = assay: Antibacterial activity against fluoroquinolone, dye-resistant Streptococcus pneumoniae M297 overexpressing patA, patB by standardized agar doubling dilution method in presence of 50 uM sodium orthovanadate efflux pump inhibitor; format: functional; in short: as §3
Streptococcus pneumoniae [19] = assay: Antibacterial activity against Streptococcus pneumoniae M318 overexpressing patA, patB and inactivated patA with single mutation by standardized agar doubling dilution method; format: functional; in short: as §2
Streptococcus pneumoniae [20] = assay: Antibacterial activity against Streptococcus pneumoniae M318 overexpressing patA, patB and inactivated patA with single mutation by standardized agar doubling dilution method in presence of 20 ug/ml reserpine efflux pump inhibitor; format: functional; in short: as §1
Streptococcus pneumoniae [21] = assay: Antibacterial activity against Streptococcus pneumoniae M45A overexpressing patA, patB and inactivated patA with single mutation by standardized agar doubling dilution method in presence of 50 uM sodium orthovanadate efflux pump inhibitor; format: functional; in short: as §5
Streptococcus pneumoniae [22] = assay: Antibacterial activity against Streptococcus pneumoniae M316 overexpressing patA, patB and inactivated patA with single mutation by standardized agar doubling dilution method in presence of 20 ug/ml reserpine efflux pump inhibitor; format: functional; in short: as §1
Streptococcus pneumoniae [23] = assay: Antibacterial activity against Streptococcus pneumoniae M306 overexpressing patA, patB and inactivated patB with single mutation by standardized agar doubling dilution method; format: functional; in short: as §4
Streptococcus pneumoniae [24] = assay: Antibacterial activity against fluoroquinolone-resistant Streptococcus pneumoniae M100 FQ-R overexpressing patA, patB by standardized agar doubling dilution method in presence of 20 ug/ml reserpine efflux pump inhibitor; format: functional; in short: as §6
Streptococcus pneumoniae [25] = assay: Antibacterial activity against Streptococcus pneumoniae M310 overexpressing patA, patB and inactivated patB with single mutation by standardized agar doubling dilution method; format: functional; in short: as §4
Streptococcus pneumoniae [26] = assay: Antibacterial activity against Streptococcus pneumoniae M298 overexpressing patA, patB and inactivated patA with single mutation by standardized agar doubling dilution method in presence of 20 ug/ml reserpine efflux pump inhibitor

O=C(O)c1cn(C2CC2)c2cc(N3CCNCC3)c(F)cc2c1=O [CIPROFLOXACIN]
4 mg/L: MIC90 (Streptococcus pneumoniae [4]) | MIC (Streptococcus pneumoniae [5]) | MIC (Streptococcus pneumoniae [11]) | MIC (Streptococcus pneumoniae [13]) | MIC (Streptococcus pneumoniae [16]) | MIC (Streptococcus pneumoniae [17]) | MIC (Streptococcus pneumoniae [23]) | MIC (Streptococcus pneumoniae [25])
1 mg/L: MIC (Streptococcus pneumoniae [21])
32 mg/L: MIC (Streptococcus pneumoniae [6]) | MIC (Streptococcus pneumoniae [7]) | MIC (Streptococcus pneumoniae [10])
0.25 mg/L: MIC (Streptococcus pneumoniae [2])
16 mg/L: MIC (Streptococcus pneumoniae [3]) | MIC (Streptococcus pneumoniae [19]) | MIC (Streptococcus pneumoniae [20])
0.12 mg/L: MIC (Streptococcus pneumoniae [1])
2 mg/L: MIC (Streptococcus pneumoniae [12]) | MIC (Streptococcus pneumoniae [24])
8 mg/L: MIC (Streptococcus pneumoniae [8]) | MIC (Streptococcus pneumoniae [9]) | MIC (Streptococcus pneumoniae [14]) | MIC (Streptococcus pneumoniae [15]) | MIC (Streptococcus pneumoniae [18]) | MIC (Streptococcus pneumoniae [22]) | MIC (Streptococcus pneumoniae [26])

CC[n+]1c(-c2ccccc2)c2cc(N)ccc2c2ccc(N)cc21.[Br-] [HOMIDIUM BROMIDE]
8 mg/L: MIC (Streptococcus pneumoniae [12])
4 mg/L: MIC (Streptococcus pneumoniae [6]) | MIC (Streptococcus pneumoniae [14])
0.25 mg/L: MIC (Streptococcus pneumoniae [15]) | MIC (Streptococcus pneumoniae [23]) | MIC (Streptococcus pneumoniae [24])
16 mg/L: MIC (Streptococcus pneumoniae [2]) | MIC (Streptococcus pneumoniae [25])
0.5 mg/L: MIC (Streptococcus pneumoniae [1]) | MIC (Streptococcus pneumoniae [3]) | MIC90 (Streptococcus pneumoniae [4]) | MIC (Streptococcus pneumoniae [5]) | MIC (Streptococcus pneumoniae [7]) | MIC (Streptococcus pneumoniae [8]) | MIC (Streptococcus pneumoniae [9]) | MIC (Streptococcus pneumoniae [11]) | MIC (Streptococcus pneumoniae [13]) | MIC (Streptococcus pneumoniae [16]) | MIC (Streptococcus pneumoniae [17]) | MIC (Streptococcus pneumoniae [19]) | MIC (Streptococcus pneumoniae [20]) | MIC (Streptococcus pneumoniae [21]) | MIC (Streptococcus pneumoniae [22]) | MIC (Streptococcus pneumoniae [26])
1 mg/L: MIC (Streptococcus pneumoniae [10]) | MIC (Streptococcus pneumoniae [18])

From ChEMBL document CHEMBL1687824, “Overexpression of patA and patB, which encode ABC transporters, is associated with fluoroquinolone resistance in clinical isolates of Streptococcus pneumoniae” (2011)
